Reference: ChEMBL document CHEMBL3621107, “Ring fusion strategy for synthesis and lead optimization of sulfur-substituted anthra[1,2-c][1,2,5]thiadiazole-6,11-dione derivatives as promising scaffold of antitumor agents” (Eur J Med Chem, 2015)
Activity calls are given as the source filed them. The rule behind the calls is not given here.

Key:
[1] = test system: RXF 393; assay: Cytotoxicity against human RXF393 cells after 48 hrs by SRB assay; assay type: functional; conditions: RXF 393, 48 h
Summary of the method: (§1)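 Second-stage NCI-60 panel run by the NCI Developmental Therapeutics Program, covering nine tumour subpanels. Five concentrations were tested: 0.01, 0.1, 1, 10 and 100 μM. Percentage growth at each level was plotted against log10 drug concentration. GI50, TGI and LC50 were read from these dose-response curves. Subpanel MID values were divided into the full-panel MID to give selectivity ratios.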

[2] = Cytotoxicity against human melanoma cells assessed as growth inhibition after 48 hrs by SRB assay; assay type: functional; conditions: Melanoma cell
Summary of the method: (§2)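 Values come from the NCI-60 five-dose panel (0.01–100 µM). The subpanel MID is the mean GI50 over the lines of that tumour subpanel. The selectivity ratio is the full-panel MID divided by the subpanel MID; 3–6 is rated moderate and >6 high.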

[3] = test system: KM12; assay: Cytotoxicity against human KM12 cells after 48 hrs by SRB assay; assay type: functional; conditions: KM12, 48 h
Summary of the method: (§3)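 NCI-60 human tumour cell panel screen, second stage, run by the NCI Developmental Therapeutics Program. Compounds were tested at five concentrations (0.01, 0.1, 1, 10 and 100 μM). Percentage growth was plotted against log10 concentration for each cell line. GI50, TGI and LC50 were taken from these dose-response curves.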

[4] = test system: A549; assay: Cytotoxicity against human A549 cells after 48 hrs by SRB assay; assay type: functional; conditions: A549, 48 h; summary of the method: as §3
[5] = Cytotoxicity against human EKVX cells after 48 hrs by SRB assay; assay type: functional; summary of the method: as §3
[6] = test system: SN12C; assay: Cytotoxicity against human SN12C cells after 48 hrs by SRB assay; assay type: functional; conditions: for CC50: read-out: LC50 (the source's name); summary of the method: as §1
[7] = test system: MDA-MB-231; assay: Cytotoxicity against human MDA-MB-231 cells after 48 hrs by SRB assay; assay type: functional; conditions: MDA-MB-231, 48 h; summary of the method: as §1
[8] = Cytotoxicity against human non-small cell lung cancer cells assessed as growth inhibition after 48 hrs by SRB assay; assay type: functional; conditions: Cancer cell lines; summary of the method: as §2
[9] = test system: T47D; assay: Cytotoxicity against human T47D cells after 48 hrs by SRB assay; assay type: functional
Summary of the method: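 NCI-60 five-dose study run by NCI DTP at 0.01, 0.1, 1, 10 and 100 µM. Percentage growth at each level was plotted against log10 concentration for each line, and GI50, TGI and LC50 were read from the dose-response curves.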

[10] = test system: SK-OV-3; assay: Cytotoxicity against human SKOV3 cells after 48 hrs by SRB assay; assay type: functional; conditions: SK-OV-3, 48 h; summary of the method: as §1
[11] = test system: DU-145; assay: Induction of apoptosis in human DU145 cells assessed as decrease in total PARP at 3 to 12 uM after 48 hrs by Western blotting; assay type: functional, cell-based
[12] = test system: DU-145; assay: Induction of apoptosis in human DU145 cells assessed as increase in cleaved PARP at 3 to 12 uM after 48 hrs by Western blotting; assay type: functional, cell-based
Summary of the method: (§4)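 DU-145 cells were exposed to various concentrations for 48 h. Cells were washed in PBS and lysed on ice for 30 min, then spun at 120000g for 15 min. Protein was measured by Bradford, run on 12% SDS-PAGE and blotted to PVDF. Blots were probed for cleaved PARP and cleaved caspase-3 with chemiluminescent detection and β-actin as loading control; n=3 independent experiments.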

[13] = test system: DU-145; assay: Induction of apoptosis in human DU145 cells assessed as decreased levels of Bcl-2 at 3 to 18 uM after 48 hrs by Western blotting; assay type: functional, cell-based
Summary of the method: (§5)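 DU-145 lysates were analysed by immunoblot for cyclin D1 and Bcl-2 after dosing across a concentration range. Cells were lysed on ice and cleared by centrifugation. Protein was quantified by Bradford, run on 12% SDS-PAGE and transferred to PVDF, with chemiluminescent detection. α-Tubulin served as loading control; n=3 independent experiments.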

[14] = Cytotoxicity against human RWPE1 cells assessed as survival rate after 72 hrs by MTT assay; assay type: cell-based, RWPE-1; conditions: RWPE1 cells, read-out: Survival
Summary of the method: (§6)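 About 2×10^3 cells/well preincubated 24 h at 37 °C, 5% CO2. Compound freshly dissolved in DMSO, diluted into complete medium and added at various concentrations (vehicle 0.1% DMSO) for 72 h. MTT added for 3 h at 37 °C, absorbance read at 570 nm, survival rate derived.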

[15] = test system: DU-145; assay: Induction of apoptosis in human DU145 cells assessed as early apoptotic cells at 3 to 12 uM after 24 hrs by flow cytometry; assay type: functional, cell-based
[16] = target: Mitogen-activated protein kinase; ERK1/ERK2 (Homo sapiens) (UniProt P27361+P28482); assay: Inhibition of human ERK1/2 phosphorylation in human DU145 cells after 48 hrs by Western blotting; assay type: cell-based; conditions: DU-145
Sequence of Mitogen-activated protein kinase; ERK1/ERK2 (Homo sapiens) (P27361 whole entry, looked up): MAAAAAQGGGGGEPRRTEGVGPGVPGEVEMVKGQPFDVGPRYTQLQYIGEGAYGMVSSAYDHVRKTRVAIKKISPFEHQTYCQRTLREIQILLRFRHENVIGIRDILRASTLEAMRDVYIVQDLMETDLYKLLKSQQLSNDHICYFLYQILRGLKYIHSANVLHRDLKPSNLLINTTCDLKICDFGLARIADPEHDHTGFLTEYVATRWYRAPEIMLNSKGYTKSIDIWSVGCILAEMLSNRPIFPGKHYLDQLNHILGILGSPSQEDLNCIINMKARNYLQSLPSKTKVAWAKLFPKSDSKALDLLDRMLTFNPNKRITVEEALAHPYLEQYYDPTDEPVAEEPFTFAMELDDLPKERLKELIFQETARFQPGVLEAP
Sequence of Mitogen-activated protein kinase; ERK1/ERK2 (Homo sapiens) (P28482 whole entry, looked up): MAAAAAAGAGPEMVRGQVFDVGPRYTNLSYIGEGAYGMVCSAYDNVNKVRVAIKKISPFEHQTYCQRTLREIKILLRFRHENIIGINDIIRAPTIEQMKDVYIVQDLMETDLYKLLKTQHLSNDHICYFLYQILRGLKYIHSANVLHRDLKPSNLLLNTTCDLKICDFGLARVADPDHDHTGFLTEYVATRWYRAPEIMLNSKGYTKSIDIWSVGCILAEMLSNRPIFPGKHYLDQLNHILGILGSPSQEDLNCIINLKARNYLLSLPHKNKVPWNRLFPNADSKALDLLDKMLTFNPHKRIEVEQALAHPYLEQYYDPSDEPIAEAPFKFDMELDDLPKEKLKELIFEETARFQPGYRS
Summary of the method: (§7)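 DU-145 cells were treated at 3, 12 and 18 µM and phospho-ERK1/2 and phospho-p38 were assessed by Western blot. Lysis was on ice with centrifugation, then Bradford protein assay, 12% SDS-PAGE, PVDF transfer and chemiluminescent detection.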

[17] = test system: DU-145; assay: Induction of apoptosis in human DU145 cells assessed as cleaved caspase 3 at 3 to 12 uM after 48 hrs by Western blotting; assay type: functional, cell-based; summary of the method: as §4
[18] = test system: DU-145; assay: Induction of apoptosis in human DU145 cells assessed as decreased levels of cyclin D1 at 3 to 18 uM after 48 hrs by Western blotting; assay type: functional, cell-based; summary of the method: as §5
[19] = Cytotoxicity against human WPMY-1cells assessed as survival rate after 72 hrs by MTT assay; assay type: cell-based; conditions: WPMY-1 cells, read-out: Survival; summary of the method: as §6
[20] = test system: DU-145; assay: Induction of apoptosis in human DU145 cells assessed as cell rounding and shrinkage at 5 uM after 24 hrs by phase contrast microscopy analysis; assay type: functional, cell-based
Summary of the method: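 DU-145 cells were seeded at 5×10^5 per 10 cm dish and treated with various concentrations for 24 h. Unfixed cells were examined and photographed by phase-contrast microscopy for rounding and shrinkage.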

[21] = Cytotoxicity against human SV-HUC1 cells assessed as survival rate after 72 hrs by MTT assay; assay type: cell-based; conditions: SV-HUC1 cells, read-out: Survival
Summary of the method: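 SV-HUC-1 cells grown in Ham's F-12K with 5% heat-inactivated fetal calf serum, 37 °C, 5% CO2. About 2×10^3 cells/well plated for 24 h, then a range of compound concentrations (DMSO stock diluted into medium; vehicle 0.1% DMSO) for 72 h. MTT added for 3 h at 37 °C; absorbance 570 nm.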

[22] = target: MAP kinase p38 (Homo sapiens) (UniProt O15264+Q15759+Q16539+P53778); assay: Inhibition of human p38 phosphorylation in human DU145 cells after 48 hrs by Western blotting; assay type: cell-based; conditions: DU-145; summary of the method: as §7

| Structure (SMILES) | GI50 [1] [µM] | LC50 (concentration killing 50% of cells) [1] [µM] | TGI [1] [µM] | GI50 [2] [µM] | GI50 [3] [µM] | LC50 (concentration killing 50% of cells) [3] [µM] | TGI [3] [µM] | GI50 [4] [µM] | LC50 (concentration killing 50% of cells) [4] [µM] | TGI [4] [µM] | GI50 [6] [µM] | TGI [6] [µM] | CC50 [6] [µM] | GI50 [7] [µM] | LC50 (concentration killing 50% of cells) [7] [µM] | TGI [7] [µM] | GI50 [8] [µM] | GI50 [9] [µM] | LC50 (concentration killing 50% of cells) [9] [µM] | TGI [9] [µM] | also measured |
| --- | --- | --- | --- | --- | --- | --- | --- | --- | --- | --- | --- | --- | --- | --- | --- | --- | --- | --- | --- | --- | --- |
| O=C1c2ccccc2C(=O)c2c1cc(Sc1cccc(Cl)c1)c1nsnc21 | 2.15 | 10.9 | 4.7 | 1.56 | 12 | 65.7 | 28 | 6.66 | 73.6 | 24.4 | 1.05 | 2.58 | 6.35 | 0.37 | 31.6 | 4.1 | 5.84 | 1.29 | 8.72 | 3.35 | GI50 [5]: 16 µM; LC50 [5]: 55 µM; TGI [5]: 29.7 µM; GI50 [10]: 3.97 µM; LC50 [10]: 34.8 µM; TGI [10]: 12.1 µM |
| O=C1c2ccccc2C(=O)c2c1cc(Sc1ccccc1Br)c1nsnc21 | 9.14 | 42.2 | 19.6 | 12.9 | 41.9 | > 50 | > 50 | > 50 | > 50 | > 50 | 10.5 | 39.7 | > 50 | 7.52 | > 50 | 37.3 | 19.3 | 3.7 | > 50 | 18.3 | GI50 [5]: > 50 µM; LC50 [5]: > 50 µM; TGI [5]: > 50 µM; GI50 [10]: 21 µM; LC50 [10]: > 50 µM; TGI [10]: > 50 µM |
| O=C1c2ccccc2C(=O)c2c1cc(SCc1ccccc1)c1nsnc21 | 7.2 | 27.4 | 14 | 10.6 | 19.5 | > 50 | > 50 | > 50 | > 50 | > 50 | 7.16 | 14.5 | 29.3 | 5.14 | 34.8 | 13.4 | 9.57 | 1.16 | 42.9 | 5.29 | GI50 [5]: 14.2 µM; LC50 [5]: > 50 µM; TGI [5]: 26.3 µM; GI50 [10]: 13.7 µM; LC50 [10]: > 50 µM; TGI [10]: 18.5 µM |
| CC(C)Sc1cc2c(c3nsnc13)C(=O)c1ccccc1C2=O | 1.77 | 16.9 | 4.83 | 1.12 | 3.19 | 41.1 | 11.3 | 2.43 | 51.4 | 7.94 | 0.66 | 2.41 | 7.09 | 0.29 | 4.9 | 1.41 | 1.81 | 0.38 | 9.11 | 2.15 | Activity [11]: Active; Activity [12]: Active; Activity [13]: Active; viability at 72 h [14]: 60%; Activity [15]: Active; inhibition [16]: Active; Activity [17]: Active; Activity [18]: Active; viability at 72 h [19]: 50%; Activity [20]: Active; GI50 [10]: 2.9 µM; LC50 [10]: 36.9 µM; TGI [10]: 12.6 µM; viability at 72 h [21]: 80%; inhibition [22]: Active |
| O=C1c2ccccc2C(=O)c2c1cc(Sc1ccc(F)cc1F)c1nsnc21 | 2.02 | 6.67 | 3.69 | 2.12 | 9.91 | > 100 | 77.3 | 14.9 | > 100 | 42.4 | 1.64 | 4.96 | 19.4 | 1.2 | 12.9 | 3.61 | 19 | 0.86 | 7.02 | 2.57 | GI50 [5]: 20.8 µM; LC50 [5]: > 100 µM; TGI [5]: 66.5 µM; GI50 [10]: 2.34 µM; LC50 [10]: 13 µM; TGI [10]: 5.08 µM |
